This is a sample that favours compounds with a hit; in the whole collection about 2.7% have one here.
SIAE inh – inhibitors of human sialic acid acetylesterase SIAE | SIAE FP-Rh probe binding, fluorescence polarization | inhibition, % at 9.66 µM | 370,000 compounds, 0.69% hits;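 active = inhibition above a cutoff: mean of compounds within the control limits plus 3 SD of those, cut at about 17% in these data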;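 note: 0% = plate median of compound wells and 100% = probe without SIAE protein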
PRMT1 FP inh – PRMT1 (human) inhibition, primary screen. inhibition, % at 2.79 µM. Q99873. recombinant PRMT1, activity-based probe fluorescence polarization. 370,000 compounds, 1.3% hits. AID 652257;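 active = inhibition above about 21% made by adding two undisclosed values, limit read from the data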
ABHD4 inh – inhibits mouse alpha/beta hydrolase domain 4 | purified mABHD4, FP-Rh probe fluorescence polarization | inhibition, % at 8.92 µM | 370,000 compounds, 0.54% hits | AID 720543;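 active = inhibition exceeding the mean over every tested compound plus 3 SD, cut at about 30% in these data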;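 note: 0% = plate median of compound wells and 100% = S159A mutant with DMSO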
Target sequence (Q8VD66 whole entry, looked up, the tested form may be a part): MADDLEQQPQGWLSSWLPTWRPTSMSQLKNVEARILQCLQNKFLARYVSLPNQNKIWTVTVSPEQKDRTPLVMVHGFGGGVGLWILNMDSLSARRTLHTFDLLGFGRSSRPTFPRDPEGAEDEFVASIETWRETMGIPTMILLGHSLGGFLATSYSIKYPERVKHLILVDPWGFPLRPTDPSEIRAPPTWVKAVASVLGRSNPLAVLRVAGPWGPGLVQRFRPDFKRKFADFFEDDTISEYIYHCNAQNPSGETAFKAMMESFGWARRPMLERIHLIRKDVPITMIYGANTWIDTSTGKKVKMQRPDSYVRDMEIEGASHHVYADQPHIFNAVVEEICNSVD
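Test system: mABHD4 protein | Buffer or medium: HEPES pH 7.0 buffer, 150 mM NaCl, 0.01% Pluronic F-127 | Probe or stimulus: FP-Rh fluorescent activity-based probe, added after compound pre-incubation | Timing: Pre-incubation 45 min, probe exposure 60 min, at 25 °C | Technique: Fluorescence polarization, excitation 525 nm, emission 598 nm, BODIPY TMR filters | Repeats: Single well per compound (singlicate)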
HTRA1 inhibitor – inhibitors of human serine peptidase HTRA1. inhibition, % at 5.96 µM. AID 504803. 340,000 compounds, 0.5% hits. recombinant HTRA1, FP-rhodamine activity-based probe, fluorescence polarization. Q92743; in the data active = inhibition above about 36%;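 note: 0% = enzyme with DMSO and 100% = wells lacking enzyme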
TCR CD3 inh – inhibitors of human TCR-CD3 interaction; TAMRA-labeled TCR probe fluorescence, biochemical; inhibition, % at 9.4 µM; 360,000 compounds, 0.37% hits; AID 651800; in the data active = inhibition above about 19%;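 note: recombinant mutant TCR 2C K166C tagged with TAMRA read by polarization; 0% = receptor in buffer alone and 100% = receptor with positive control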
An asterisk follows results filed as active; · = not tested or not shown; ! = not active in a repeat.

SMILES	SIAE inh	PRMT1 FP inh	ABHD4 inh	HTRA1 inhibitor	TCR CD3 inh
Cc1ccc(S(=O)(=O)N2CC3C(=O)C[C@@H](c4ccccc4)N(S(=O)(=O)c4cccc(Cl)c4)C3CC2c2ccccc2)cc1 (some centres undefined)	-34	-3	0	·	1
C=CCOC(=O)c1cc(-c2ccc(/C=C3\C(=O)NC(=O)C(C#N)=C3C)o2)ccc1Cl	5	25*	12	-23	-1
O=C1C(NS(=O)(=O)c2ccc(Br)cc2)=C(N2CCCCC2)C(=O)c2ccccc21	6	3	13	15	-2
Cc1cc([N+](=O)[O-])nn1CCCC(=O)NCc1ccc(F)cc1	-3	-2	0	-7	1
Cc1ccc(C(=O)Sc2cccccc2=O)cc1	7	45*	20	22	9
CC(C)C1Nc2ccc(S(N)(=O)=O)cc2C2C=CCC21 (centres undefined)	9	8	12	13	0
COC(=O)C1CN(Cc2ccc(F)cc2)CCS(=O)(=O)N1Cc1cn(Cc2ccc(F)cc2)nn1 (centres undefined)	4	2	5	·	·
CCCCSCCCNC(=O)CS(=O)Cc1nc(-c2cccc(C)c2)oc1C (centres undefined)	5	0	-5	-8	12
COc1ccccc1N(O)C1CC(=O)N(c2ccc(F)cc2)C1=O (centres undefined)	5	31*	25	8	1
NNC(=O)c1ccc(O)cc1O	9	3	9	7	13
O=C1NC(=S)/C(=C\c2ccc(-c3ccccc3Cl)o2)S1	4	67*	26	24	1
O=C(Nc1ccnn1C1CCN(Cc2cccc(OCCO)c2)CC1)C1CC1	-6	-3	4	-1	7
COCCNc1nc(NCc2cc(-c3ccc(OC)cc3)no2)c2sccc2n1	-2	0	1	·	7
Cc1ccc(-c2cc(-c3ccccc3Cl)c(C#N)c(N)n2)o1	4	22*	15	16	-1
O=C(NNC(=O)C1CCC1)c1ccc(F)cc1	1	-2	1	0	-4
COC(=O)c1ccc2nc(-c3ccco3)c(Cc3ccccc3)n2c1	3	24*	4	·	9
CC(=O)Nc1ccc(C(=S)NCCCO)cc1	-4	22*	-7	-7	-6
O=C1CC2(CCCCC2)CC(=O)N1CCc1ccccc1	0	6	-9	-6	-11
Nc1ccc(S(=O)(=O)C(F)(F)F)cc1N	13	-2	-4	-8	2
Cc1nnc(SCC(=O)c2ccc(Cl)cc2)n(N)c1=O	-4	37*	2	5	4
COC(=O)[C@]12C[C@H](CC(=O)N3CCCCC3)C(=O)N(Cc3ccc(Cl)cc3Cl)C1=C[C@H](C(C)C)O[C@@H]2C1CC1	-3	-7	-2	·	·
CCc1c(O)nc(SCC(=O)Nc2nc3ccccc3s2)n(-c2ccc(C)cc2)c1=O	3	-5	5	10	-7
Cc1nc2sccn2c1P(c1c(C)nc2sccn12)c1c(C)nc2sccn12	17*	-4	-12	2	3
COC(=O)/C=C/c1ccc2c(c1)OCO2	-5	1	-1	1	5
O=C(OCc1ccccc1)c1ccc(NCc2cc(O)ccc2O)cc1	12	22*	20	12	-1
SMILES	SIAE inh	PRMT1 FP inh	ABHD4 inh	HTRA1 inhibitor	TCR CD3 inh
CC(C)C[C@@H](CN)NC(=O)c1nc[nH]c1C(=O)N[C@@H](CC(=O)O)C(=O)CNC[C@H](C)NC(=O)c1nc[nH]c1C(=O)N[C@@H](CC(=O)O)C(=O)O	2	1	1	12	0
Cc1ccc(C)c(NC(=O)CSc2nc(C)cc(=O)[nH]2)c1	9	-5	0	·	·
O=c1c2ccccc2sn1-c1ccc(F)cc1	2	84*	15	6	6
O=C(O)CC(SCC(=O)Nc1ccc(Cl)c(S(=O)(=O)N2CCOCC2)c1)C(=O)O (centres undefined)	-10	43*	-10	-5	7
O=c1cc(O)n(C2CCCCCC2)c(=O)[nH]1	3	24*	11	-4	-7
Cc1ccc(N=C2NC(=O)/C(=C/C=C/c3ccco3)S2)cc1	14	23*	19	20	8
CCN1CCN(c2ccc(S(=O)(=O)N3CCCCC3)cc2NC(=O)c2ccc(OC(F)F)cc2)CC1	-2	-1	0	-11	7
O=C(O)C1CSC(c2ccc3c(c2)OCO3)N1 (centres undefined)	7	27*	0	-13	-5
Cc1cnc(C)c(Nc2nc(C(N)Cc3ccc(Cl)cc3)cs2)n1 (centres undefined)	-2	25*	8	·	-9
O=C(CCl)Nc1nc(-c2ccco2)c(-c2ccco2)s1	2	32*	10	0	5
CC(=O)Nc1cc(OC(C)=O)c2nonc2c1OC(C)=O	7	59*	13	24	3
Cc1ccc(S(=O)(=O)c2ccc([N+](=O)[O-])cn2)cc1	-3	34*	3	0	2
N=C1/C(=C\c2ccc(-c3cccc(C(=O)O)c3)o2)C(=O)N=C2SC=C(c3ccccc3)N12	-24	22*	-1	-43	7
O=C1c2cc(O)c(O)cc2S(=O)(=O)C1c1ccccc1 (centres undefined)	2	24*	24	7	6
COC(=O)Oc1nsnc1N1CCOCC1	7	81*	-2	-7	-2
NC(=O)c1ccc(-c2ccc(N3C(c4ccsc4)=Cc4ccc(F)cc4C3CC(=O)c3ccco3)cc2)cc1 (centres undefined)	-5	7	-1	·	-10
Nn1cc(-c2ccccc2)nc1SCC(=O)NCC1CCCO1 (centres undefined)	2	-1	-1	-6	6
CC(=O)OC12CCCN(C1)/C(=C/c1cccc(Cl)c1)C2 (centres undefined)	2	0	4	·	·
COP(=O)(OC)c1ccc(NCc2cc(O)ccc2O)cc1	-2	22*	23	13	6
CC(C)CCNC(=O)C1CCCN(C(=O)c2ccc3c(c2)NC(=O)CS3)C1 (centres undefined)	8	-4	3	·	·
CC1=C(C(=O)O)N2C(=O)C(NC(=O)c3ccc(F)cc3)C2SC1 (centres undefined)	2	5	9	1	4
CSCc1cc(C(=O)NC2CC2)c(N)s1	1	23*	-4	·	11
C=C1C(=O)C23CCC4C(C)(C(=O)OC)CCCC4(C)C2CCC1(O)C3 (centres undefined)	-4	29*	0	-4	1
Brc1cc2ccccc2[n+](Cc2ccccc2)c1	-2	-2	2	-5	2
O=[N+]([O-])c1ccc(S(=O)(=O)c2ccccc2)nc1	-4	29*	1	1	6
Cc1c(F)cccc1NS(=O)(=O)c1ccc(N2CCCC2=O)cc1	-1	7	0	-7	2
CCC(=O)N(C1=C(NC)C(=O)c2ccccc2C1=O)C(C)C	-1	-2	2	5	6
